Source: ChEMBL document CHEMBL1153242, “Novel spiropiperidine-based stearoyl-CoA desaturase-1 inhibitors: Identification of 1'-{6-[5-(pyridin-3-ylmethyl)-1,3,4-oxadiazol-2-yl]pyridazin-3-yl}-5-(trifluoromethyl)-3,4-dihydrospiro[chromene-2,4'-piperidine]” (Bioorg Med Chem Lett, 2010)
pIC50: −log10 of the molar value.

What was measured:
[1] = target: T1, Stearoyl-CoA desaturase (Homo sapiens, UniProt O00767); experiment: Inhibition of human SCD1 expressed in human 293A cells assessed as conversion of [14C]stearate to [14C]oleate; assay type: cell-based
T1 sequence (O00767 whole entry): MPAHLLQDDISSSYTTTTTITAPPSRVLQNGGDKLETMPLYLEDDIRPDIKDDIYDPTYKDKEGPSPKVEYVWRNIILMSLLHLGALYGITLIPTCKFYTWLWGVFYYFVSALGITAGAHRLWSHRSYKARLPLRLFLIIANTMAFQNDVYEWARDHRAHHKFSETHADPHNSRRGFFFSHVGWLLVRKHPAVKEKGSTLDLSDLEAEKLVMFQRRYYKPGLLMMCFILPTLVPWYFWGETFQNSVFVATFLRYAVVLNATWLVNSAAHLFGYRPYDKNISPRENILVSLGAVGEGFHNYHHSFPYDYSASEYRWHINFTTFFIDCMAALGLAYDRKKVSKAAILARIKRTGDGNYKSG

[2] = target: Stearoyl-CoA desaturase 1 (Mus musculus) (UniProt P13516); experiment: Inhibition of SCD1 in mouse liver assessed as conversion of [14C]stearate to [14C]oleate after 60 mins in S9 microsomal fraction
[3] = target: Stearoyl-CoA desaturase (Homo sapiens) (UniProt O00767); experiment: Inhibition of SCD1 in human 293A cells S9 microsomal fraction assessed as conversion of [14C]stearate to [14C]oleate after 60 mins
[4] = system: Mus musculus; experiment: In vivo inhibition of SCD1 in db/db mouse liver assessed as conversion of [14C]stearate to [14C]oleate administered through oral gavage; assay type: functional; conditions: read-out: ID50 (the source's name)
[5] = target: T1, Stearoyl-CoA desaturase; experiment: Inhibition of SCD1 in human 293A cell microsomal fraction assessed as conversion of [14C]stearate to [14C]oleate after 60 mins at 0.4 uM
[6] = Clearance in C57BL/6J mouse at 5 mg/kg, iv; assay type: ADME, organism-based; set-up: dose 5 mg/kg, route intravenous; conditions: in vivo
Summary of the method: (§1)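 Single iv dose of 5 mg/kg in DMA/Tween80/saline (10/10/80), injected into the tail vein of C57BL/6J mice (n = 2). Plasma collected up to 8 h after dosing and compound measured by LC/MS. Values are arithmetic means of at least two experiments.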

[7] = Volume of distribution in C57BL/6J mouse at 5 mg/kg, iv; assay type: ADME, organism-based; set-up: dose 5 mg/kg, route intravenous; conditions: in vivo; summary of the method: as §1
[8] = Cmax in C57BL/6J mouse at 20 mg/kg, po; assay type: ADME, organism-based; set-up: dose 20 mg/kg, route oral; conditions: in vivo
Summary of the method: (§2)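 Oral dose of 20 mg/kg in PG/Tween (4/1), given by intubation tube to C57BL/6J mice (n = 3). Plasma sampled up to 8 h after dosing and compound levels measured by LC/MS. Values are arithmetic means of at least two experiments.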

[9] = Half life in C57BL/6J mouse at 20 mg/kg, po; assay type: ADME, organism-based; set-up: dose 20 mg/kg, route oral; conditions: in vivo; summary of the method: as §2
[10] = Tmax in C57BL/6J mouse at 20 mg/kg, po; assay type: ADME, organism-based; set-up: dose 20 mg/kg, route oral; conditions: in vivo; summary of the method: as §2
[11] = AUC (0 to8 hrs) in C57BL/6J mouse at 20 mg/kg, po; assay type: ADME, organism-based; set-up: time < 8 hr, dose 20 mg/kg, route oral; conditions: plasma; summary of the method: as §2
[12] = (§3) Oral bioavailability in C57BL/6J mouse at 20 mg/kg; assay type: ADME, organism-based; conditions: C57BL/6J, in vivo
[13] = system: Mus musculus; experiment: In vivo inhibition of SCD1 in non-fat diet-induced oral dosed C57BL/6J mouse liver assessed as conversion of ratio of [14C]oleate to [14C]stearate after 2 to 3 hrs; assay type: functional; conditions: read-out: ID50 (the source's name)
Summary of the method: (§4)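 C57BL/6J mice on a non-fat diet (n = 2) dosed with inhibitor 2 h or 6 h before [14C]stearate. Mice killed 1 h after the [14C]stearate injection and livers removed. ID50 in mg/kg is the arithmetic mean of at least two experiments.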

[14] = system: Mus musculus; experiment: In vivo inhibition of SCD1 in non-fat diet-induced oral dosed C57BL/6J mouse liver assessed as conversion of ratio of [14C]oleate to [14C]stearate after 6 to 7 hrs; assay type: functional; conditions: read-out: ID50 (the source's name); summary of the method: as §4
[15] = system: Mus musculus; experiment: as §3; assay type: ADME, organism-based; conditions: in vivo
[16] = organism: Mus musculus; experiment: Toxicity in C57BL/6J mouse assessed as occurance of abnormilities in eyes; assay type: organism-based; conditions: in vivo
Summary of the method: (§5)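 C57BL/6J mice (n = 4) on a non-fat diet received oral doses once daily for 7 days, up to 3 mg/kg. The plasma desaturation index (C18:1/C18:0 ratio) served as the biomarker. Skin and eyes were inspected for abnormalities.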

[17] = organism: Mus musculus; experiment: Toxicity in C57BL/6J mouse assessed as occurance of abnormilities in skin; assay type: organism-based; conditions: in vivo; summary of the method: as §5
[18] = system: Mus musculus; experiment: Reduction of desaturation index, ratio of C18:1 N9(cis)oleate to C18:0 streate in serum of low fat diet fed po dosed C57BL/6J mouse administered as single dose for 7 days measured after seventh dose; assay type: functional; set-up: scale not given: the % may be the effect or the level left; conditions: in the assay text read “non-fat diet” for “low fat diet”; summary of the method: as §5

| SMILES | pIC50 [1] | pIC50 [2] | pIC50 [3] | ED50 [4] [mg/kg] | other results |
| --- | --- | --- | --- | --- | --- |
| O=C(NCC(O)c1cccnc1)c1ccc(N2CCC3(CCc4c(Cl)cccc4O3)CC2)nn1 (stereo not drawn) |  |  |  | 3 |  |
| FC(F)(F)c1cccc2c1CCC1(CCN(c3ccc(-c4nnc(CCc5cccnc5)o4)nn3)CC1)O2 | 7.46 | 7.80 | 8.70 |  |  |
| O=C(NCC(O)c1ccccc1)c1ccc(N2CCC3(CC2)CC(O)c2ccc(F)cc2O3)nn1 (stereo not drawn) |  |  |  | 20 |  |
| Cc1cccc2c1CCC1(CCN(c3ccc(C(=O)NCC(O)c4cccnc4)nn3)CC1)O2 (stereo not drawn) |  |  |  | 4 |  |
| O=C(NCC(O)c1cccnc1)c1ccc(N2CCC3(CCc4c(cccc4C(F)(F)F)O3)CC2)nn1 (stereo not drawn) |  |  |  | 0.8 | clearance [6]: 17 mL/min/kg; Vd [7]: 1 L/kg; Cmax [8]: 3500 ng/mL; half-life [9]: 2 h; Tmax [10]: 1 h; AUC(0-t) at 8 h [11]: 13000 ng·h/mL; bioavailability [12]: 67%; ED50 [13]: 0.9 mg/kg; ED50 [14]: 2.5 mg/kg |
| O=C(NCC(O)c1cccnc1)c1ccc(N2CCC3(CCc4c(F)ccc(F)c4O3)CC2)nn1 (stereo not drawn) |  |  |  | 5 |  |
| O=C(NCC(O)c1cccnc1)c1ccc(N2CCC3(CCc4c(F)cccc4O3)CC2)nn1 (stereo not drawn) | 8.15 | 8.22 | 7.92 | 2 |  |
| O=C(NCC(O)c1ccccc1)c1ccc(N2CCC3(CC2)CC(O)c2cc(F)ccc2O3)nn1 (stereo not drawn) |  |  | < 6.00 |  |  |
| O=C(NCC(O)c1ccccc1)c1ccc(N2CCC3(CC2)CC(O)c2c(F)cccc2O3)nn1 (stereo not drawn) |  |  |  | 7 |  |
| O=C(NCC(O)c1ccccc1)c1ccc(N2CCC3(CC2)CC(O)c2ccccc2O3)nn1 (stereo not drawn) |  |  |  | 15 |  |
| FC(F)(F)c1cccc2c1CCC1(CCN(c3ccc(-c4nnc(-c5cccnc5)o4)nn3)CC1)O2 |  | < 5.00 |  |  |  |
| FC(F)(F)c1cccc2c1CCC1(CCN(c3ccc(-c4nnc(Cc5cccnc5)o4)nn3)CC1)O2 | 9.10 | 10.22 | 10.52 |  | Cmax [8]: 2600 ng/mL; half-life [9]: 1.4 h; Tmax [10]: 1 h; AUC(0-t) at 8 h [11]: 7800 ng·h/mL; F [15]: Not Active; ED50 [13]: 0.5 mg/kg; ED50 [14]: 0.8 mg/kg; Activity [16]: Non-toxic; Activity [17]: Non-toxic; Activity [18]: 75% |
| Cn1nc(Cc2cccnc2)nc1-c1ccc(N2CCC3(CCc4c(cccc4C(F)(F)F)O3)CC2)nn1 | 7.42 | 7.19 | 8.40 |  |  |
| FC(F)(F)c1cccc2c1CCC1(CCN(c3ccc(-c4nnc(Cc5cccnc5)[nH]4)nn3)CC1)O2 | 8.40 | 9.00 | 9.89 |  |  |

More lines, main results first:

| pIC50 [1] | pIC50 [2] | pIC50 [3] | SMILES | ED50 [4] [mg/kg] | other results |
| --- | --- | --- | --- | --- | --- |
| 6.25 | 7.31 | 6.52 | O=C(NCC(O)c1ccccc1)c1ccc(N2CCC3(CC2)Oc2ccccc2CC3O)nn1 (stereo not drawn) |  |  |
|  | 7.12 |  | O=C(NCC(O)c1ccccc1)c1ccc(N2CCC3(CC2)Cc2ccccc2CO3)nn1 (stereo not drawn) |  | pIC50 [5]: < 6.40 |
|  |  | < 5.00 | O=C(NCC(O)c1ccccc1)c1ccc(N2CCC3(CC2)Oc2ccccc2CC3=O)nn1 (stereo not drawn) |  |  |
|  | 7.21 | 6.10 | O=C(NCC(O)c1ccccc1)c1ccc(N2CCC3(C=Cc4ccccc4O3)CC2)nn1 (stereo not drawn) |  |  |
|  |  | 5.70 | O=C(NCC(O)c1ccccc1)c1ccc(N2CCC3(CC2)Cc2ccccc2C3=O)nn1 (stereo not drawn) |  |  |
|  | < 5.00 |  | O=C(NCC(O)c1ccccc1)c1ccc(N2CCC3(CC2)Oc2ccccc2C3=O)nn1 (stereo not drawn) |  |  |
| 6.16 | 7.30 | 6.60 | O=C(NCC(O)c1ccccc1)c1ccc(N2CCC3(CC2)CC(=O)c2ccccc2O3)nn1 (stereo not drawn) |  |  |
|  |  | < 6.00 | COc1cccc2c1C(O)CC1(CCN(c3ccc(C(=O)NCC(O)c4ccccc4)nn3)CC1)O2 (stereo not drawn) |  |  |
